# Screening results deposited in PubChem by several laboratories.
# Shown are actives, neighbours in structure and some others; about 3.1% of the full set was active somewhere.
# rCAG binder: molecules binding r(CAG) RNA repeats | r(CAG) RNA repeat, TO-PRO-1 dye displacement fluorescence | inhibition, % at 3 µM | hit rate 1.3% among 370,000 | AID 651821;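 active = inhibition above the plate cutoff, the mean of all test compounds on that plate plus 3 SD, cut at about 35% in these data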;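 note: 0% = DMSO alone and 100% = 100 µM mitoxantrone as full dye displacement; higher means more dye released from RNA so lower well fluorescence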
# MBD2 inh: blocks human MBD2 binding to methylated DNA; Q9UBB5; AID 686964; TR-FRET, MBD2 binding to methylated oligonucleotide; hit rate 0.31% among 370,000; inhibition, % at 4.4 µM; in the data active = inhibition above about 13%
# Target sequence (Q9UBB5 whole entry, looked up): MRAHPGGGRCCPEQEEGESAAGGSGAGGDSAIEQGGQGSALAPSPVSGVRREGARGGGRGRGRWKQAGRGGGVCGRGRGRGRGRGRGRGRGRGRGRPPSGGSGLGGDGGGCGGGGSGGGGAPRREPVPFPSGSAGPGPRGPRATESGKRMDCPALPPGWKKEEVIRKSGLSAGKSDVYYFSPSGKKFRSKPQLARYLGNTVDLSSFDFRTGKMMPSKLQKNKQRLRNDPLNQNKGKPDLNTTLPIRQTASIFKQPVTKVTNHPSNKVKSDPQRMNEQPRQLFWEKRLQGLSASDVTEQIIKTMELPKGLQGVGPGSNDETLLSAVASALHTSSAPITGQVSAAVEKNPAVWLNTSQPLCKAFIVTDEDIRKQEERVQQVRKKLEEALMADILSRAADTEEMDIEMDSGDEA
# LEDGF integ inh: blocks HIV-1 LEDGF/p75-dependent DNA integration; TR-FRET IN-LEDGF/p75 DNA integration, Eu/Cy5; inhibition, % at 3.7 µM; hit rate 0.64% among 370,000; AID 743269;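 active = inhibition above the screen-wide mean plus 3 SD, cut at about 13% in these data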;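 note: signal is the Cy5 over europium emission ratio at 671 and 618 nm; 0% = plate median of compound wells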
# CSN deneddyl inh: CSN deneddylation inhibition; inhibition, % at 12.5 µM; Q92905; Purified CSN, SCF-Nedd8-OG deneddylation, fluorescence polarization; hit rate 0.38% among 360,000;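 active = pattern-corrected inhibition above about 35%, with an unprinted fluorescence ratio check between 0.5 and 1.5, limit read from the data, passing the limit was not always enough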;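 note: 0% = enzyme with substrate and 100% = substrate without enzyme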
#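 Assay system: Purified human Csn5 enzyme expressed in HEK293T cells | Amount: Enzyme 0.24 nM | Measured by: Fluorescence polarization readout | Medium: Tris/NaCl/DTT buffer, pH 7.5 | Compound dosing: One concentration, 12.5 µM, 0.25% DMSO | Times: 90 min incubation of compound, enzyme and substrate at room temperature | Control set: no-enzyme wells high, enzyme-with-substrate wells low | Read-out: % inhibition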
# UHRF1 MBD2 ctr: human UHRF1 methylated DNA binding inhibitors. UHRF1 binding to methylated oligo, TR-FRET. hit rate 0.75% among 370,000. inhibition, % at 4.4 µM;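 note: UHRF1 SRA domain binding a hemimethylated CpG hairpin DNA probe; 0% = median of test compound wells and 100% = reference inhibitor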
# ATG4B inh: blocks human ATG4B protease cleavage of LC3 substrate | inhibition, % at 8.33 µM | hit rate 0.51% among 340,000 | Q9Y4P1 | ATG4B cleavage of LC3-PLA2, NBD-HPC fluorescence, 1 h; in the data active = inhibition above about 40%
# UHRF1 ctr MBD2: counter-screen for MBD2 inhibitors: human UHRF1 methylated DNA binding inhibitors | shares compounds with MBD2 inh | UHRF1 binding to methylated oligonucleotide, TR-FRET | inhibition, % at 4.4 µM | hit rate 25% among 1,000;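 note: UHRF1 SRA domain binding a labeled hemimethylated CpG hairpin DNA; 0% = vehicle only and 100% = reference inhibitor with vehicle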
# MBD2 DBD conf: confirmation of human MBD2-DBD methylated oligonucleotide binding inhibitors. hit rate 26% among 1,000. TR-FRET MBD2-DBD binding to methylated oligonucleotide. inhibition, % at 4.4 µM. shares compounds with MBD2 inh; in the data active = inhibition above about 14%
# * hit, by the source's call; / = not tested or not shown. Cut-off read from the data, not from the text of the source, unless noted: active = inhibition above about 21%; inactive = the rest.
SMILES,rCAG binder,MBD2 inh,LEDGF integ inh,CSN deneddyl inh,UHRF1 MBD2 ctr,ATG4B inh,UHRF1 ctr MBD2,MBD2 DBD conf
Cc1noc(NS(=O)(=O)c2ccc(NC(=O)C(Cl)(Cl)Cl)cc2)c1C,-141,5,0,2,7,0,/,/
COc1cccc(C(=O)N[C@H](C(=O)N2CCC[C@H]2C(=O)NCc2ccccc2)c2ccccc2)c1,1,3,0,/,-3,/,/,/
O=C(CCC(=O)c1cccs1)OCC(=O)c1ccccc1,-1,48*,-4,1,0,2,4,1
CCOC(=O)c1[nH]ncc1CN1CCCC(C(=O)c2cccc3ccccc23)C1 (stereo unspecified),-10,14*,-5,1,24*,9,6,1
CCCCC(=O)Nc1ccc(C(=O)NCC2COc3ccccc3O2)cc1 (stereo unspecified),1,0,4,/,-5,/,/,/
CC(=O)c1cc(-c2ccc(-c3ccccc3)c(F)c2)c(=O)n2c1CCC2,3,-1,0,/,1,/,/,/
Cc1nccn1-c1ccc(C=O)cc1,-2,40*,2,3,2,3,0,3
CCOC(=O)c1csc(NC(=O)C2CCCN(S(=O)(=O)c3ccc(Br)s3)C2)n1 (stereo unspecified),1,-1,4,/,-1,/,/,/
COc1ccc(CN2CCC(C(=O)NC(C)c3cccc4ccccc34)CC2)cc1 (stereo unspecified),/,/,/,-4,/,/,/,/
COc1ccc(S(=O)(=O)N2CCN(C(=O)CCc3c[nH]c4ccccc34)CC2)cc1,6,48*,-6,-3,2,-9,6,5
CCn1cc(/C=C(\NC(=O)c2ccccc2OC)C(=O)NCCN2CCOCC2)c2ccccc21,5,16*,-4,-1,-1,/,4,1
COc1ccc(N2CC(C(=O)OCC(=O)Nc3cc(C)on3)CC2=O)cc1 (stereo unspecified),6,20*,3,-1,41*,-3,10,2
O=C(OCc1cc(=O)n2c(n1)sc1ccccc12)c1cccc(O)c1,22,13*,3,20,16,8,21*,18*
CN(C)c1ccc(C=c2c3ccccc3n3c2cc(-c2ccccc2)[n+]3C)cc1,20,22*,12,24,41*,37,64*,56*
O=C(Cc1cccs1)N(Cc1cccs1)C1(C(=O)NC2CCCCC2)CCCCC1,2,3,1,0,-3,-8,/,/
O=C(Nc1ccc(C(F)(F)F)cc1)OC1CCC12CCCCC2 (stereo unspecified),2,5,7,/,-2,/,/,/
CCCOc1ccc(C2C(C(=O)c3cc4ccccc4o3)=C(O)C(=O)N2c2cc(C)on2)cc1 (stereo unspecified),31,2,0,0,1,-2,/,/
COC(=O)c1sccc1NC(=O)CSc1ccccc1NS(=O)(=O)c1ccc(F)cc1,27,-2,0,-9,-3,-12,/,/
CCNC(=O)C1(C)CCN(Cc2ccc(C(F)(F)F)cc2)C1 (stereo unspecified),-1,0,3,0,0,/,/,/
C[C@H]1CCCC(=O)N[C@@H](c2ccccc2)[C@@H](C)CCCC(=O)N[C@H]1c1ccccc1,3,3,-3,/,0,/,/,/
CCCOc1cccc(C(=O)NC(=S)Nc2ccccc2)c1,2,2,1,-4,0,1,/,/
CC(C)CN1C(=O)[C@]2(CC(=O)N(C)C2c2ccccc2)c2cc(-n3cc(-c4ccccc4)nn3)ccc21 (stereo partly specified),3,-4,7,/,-2,/,/,/
COc1ccc(Nc2nc3ccccc3nc2-n2nc(C)cc2C)cc1,-1,0,-3,2,1,-1,/,/
CCCc1ccc(C(=O)NNC(=O)c2ccc(Br)cc2)cc1,3,15*,2,-6,2,3,8,10
Cc1ccc(OCc2nnc(SCC(=O)c3ccc(-c4ccccc4)cc3)n2Cc2ccco2)cc1,16,1,1,/,-1,/,/,/
SMILES,rCAG binder,MBD2 inh,LEDGF integ inh,CSN deneddyl inh,UHRF1 MBD2 ctr,ATG4B inh,UHRF1 ctr MBD2,MBD2 DBD conf
O=C(Nc1ccc(Nc2ccncc2)cc1)c1ccc(Nc2ccnc3ccc([N+](=O)[O-])cc23)cc1,20,16*,0,92,32*,23,38*,34*
CCOC(=O)[C@]12CCCC3=C1N(CCC3)C(=O)[C@@H](CC(=O)N1CCCC1)C2,0,-5,-1,/,1,/,/,/
CCn1c(SCC(=O)c2ccc(O)c(O)c2)nnc1-c1ccc(C)cc1,21,15*,6,27,44*,-6,14,5
C[C@@H](NS(=O)(=O)c1ccc(Br)cc1F)[C@@H](O)c1ccccc1,3,-1,3,-1,4,-5,/,/
CN(Cc1ccc(Cl)cc1)C(=O)c1ccc(S(=O)(=O)NCc2ccco2)cc1,5,37*,-6,-2,5,-11,6,1
O=C1NC(=O)/C(=C/c2ccco2)N1,0,-1,0,-3,-6,-4,/,/
Cn1c(SCC(=O)c2c(N)n(C)c(=O)n(C)c2=O)nnc1-c1ccccc1F,-2,32*,0,5,2,5,-3,0
c1ccc2c(c1)c1c(c3ccccc32)CN2CCCC2C1 (stereo unspecified),11,36*,5,3,26*,8,34*,49*
O=C(N=C1SC2CS(=O)(=O)CC2N1CCc1ccccc1)C1CCCCC1 (stereo unspecified),-3,86*,-5,4,1,-1,6,2
O=C(Nc1cccc(Cl)c1)O[C@@H]1CC[C@@]23CCCN2C(=O)CCC[C@H]3C1,/,-2,5,/,0,/,/,/
CN(Cc1ccccc1)C(=O)OCc1cn(Cc2ccccc2F)nn1,-2,0,0,/,0,/,/,/
O=c1c2ccccc2nc(/C=C/c2ccccc2)n1CCc1ccccc1,0,-1,1,-8,2,4,/,/
O=C1C=C(c2ccoc2)N2CCC[C@H]2C1,-2,36*,-4,0,-5,2,9,1
CC(C)(C)c1[nH]nc2c1C(c1cccnc1)C(C#N)=C(N)O2 (stereo unspecified),-1,0,1,2,8,5,/,/
CC(=O)C1=C(C)N(Cc2ccc(Cl)cc2)C(=S)NC1c1ccc(Cl)cc1 (stereo unspecified),3,0,-2,/,1,/,/,/
C[C@@H]1ON(C)[C@H]2C[C@H]3c4[nH]c5c(-c6ccc7c(c6)OCO7)cccc5c4CCN3C[C@@H]12,0,3,-2,/,-1,/,/,/
